Tested on: MS2 coat protein
Assay: apparent Kd, MS2 coat protein; higher = weaker binding; RNA-MaP array; theophylline 2 mM where present
How it was run: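 Designs on Illumina sequencing-chip clusters, transcribed by stalled E. coli RNA polymerase, were exposed to SNAP-549-labelled MS2 coat protein in doubling steps from 0.7 or 1.5 nM up to 3 µM, without and then with constant ligand. The buffer held 100 mM Tris-HCl pH 7.5, 80 mM KCl, 4 mM MgCl2, BSA, DTT, yeast tRNA and Tween-20. Apparent Kd values are medians of filtered per-cluster binding-curve fits to green signal normalised to red-channel RNA signal and control-cluster median Fmax.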

[1] = designed as: ON switch for theophylline, no ligand
[2] = ligand present: theophylline, designed as: ON switch for theophylline
[3] = designed as: OFF switch for theophylline, no ligand
[4] = ligand present: theophylline, designed as: OFF switch for theophylline

“AAAAUAAAUAAAACGGGUAACAUGAAGGAUACCAGCCAGGAAACUGGCCCUUGGCAGCCUCUACAUGAGGAUCACCCAUGUCCCG” was tested, and the “apparent Kd” value [1] was 445 nM and the “apparent Kd” value [2] was 35.7 nM.

“AAACAUUGCUCAGAUACCAGACAUGAGGAUCACCCAUGUACCGAGGUACCCGAAAGGAAUGUCCCUUGGCAGCUGAGCAAUGAAA” was tested, and the “apparent Kd” value [3] was 12 nM and the “apparent Kd” value [4] was 129 nM.

With “AACAGGGCUUCCACGAAGCCCUAAGGUGAUACCAGCACAUGUAAGUGCCCUUGGCAGCACGGUACAUGAGGAUCACCCAUGUAGA” the “apparent Kd” value [1] was 50.3 nM and the “apparent Kd” value [2] was 366 nM.

“AAGGUGAUCCCAGAUACCAGCUUAACAUGAGGAUCACCCAUGUUUGGGACGAAAGUCCCGGGCCCUUGGCAGCUGGGUUGCCAAG” was tested, and the “apparent Kd” value [1] was 196 nM and the “apparent Kd” value [2] was 131 nM.

“AAGGUGAUCCGUGAUACCAGCUCAACAUGAGGAUCACCCAUGUAAGCCUGGAAACAGGCGAGCCCUUGGCAGCACGGUAAUAAUA” was tested, and the “apparent Kd” value [1] was 11.9 nM and the “apparent Kd” value [2] was 13.8 nM.

“AAUAACAUGAGGAUCACCCAUGUAAAAGAUACCAGAGUGAUGAUCCUCCCUUGGCAGCUUAAACGCUAUUGGAAACAAUAGCGAA” was tested, and the “apparent Kd” value [1] was 70.2 nM and the “apparent Kd” value [2] was 167 nM.

“AAUAACAUGAGGAUCACCCAUGUAAAAGAUACCAGAUGCAUGAUGAUCCCUUGGCAGCUUAAACGCGAUUGGAAACAAUCGCGAA” was tested, and the “apparent Kd” value [1] was 27.6 nM and the “apparent Kd” value [2] was 148 nM.

For “AAUCUGUCGGGUGAUACCAGCCUCGGCACAUCUCGUGCCGAACAUGAGGAUCACCCAUGUGGCCCUUGGCAGCACAUGACAAAUC”, the “apparent Kd” value [1] was 381 nM and the “apparent Kd” value [2] was 85.3 nM.

“ACAUGAGGAUCACCCAUGUCUGCCACUGAUACCAGCGGAUGCCAACGCCCUUGGCAGCAGAACAUGAGGAUCACCCAUGUAGGCA” was tested, and the “apparent Kd” value [1] was 319 nM and the “apparent Kd” value [2] was 209 nM.

With “ACAUGAGGAUCACCCAUGUGCAGCACGGAUACCAGCGUCCUAGUGCGCCCUUGGCAGCCGGACAUGAGGAUCACCCAUGUGUGGG” the “apparent Kd” value [3] was 77.6 nM and the “apparent Kd” value [4] was 219 nM.

For “ACAUGAGGAUCACCCAUGUGGCGACUUGAUACCAGACCCGCACUAGUCCCUUGGCAGCAACUACGUGUGGGACACCCAUGUGAAG”, the “apparent Kd” value [3] was 20.8 nM and the “apparent Kd” value [4] was 33.7 nM.

For “ACAUGAGGAUCACCCAUGUGGCGUCUUGAUACCAGACGAGAAGUAGUCCCUUGGCAGCAAAUACGUGAGGAUCACACAUGUGCGA”, the “apparent Kd” value [3] was 23.2 nM and the “apparent Kd” value [4] was 37.3 nM.

“ACGAACGAUAGUGAUACCAGACGAACAUGAGGAUCACCCAUGUUAUACACAUGGUUUAUUGUCCCUUGGCAGCACUUUAAGUUCG” was tested, and the “apparent Kd” value [3] was 147 nM and the “apparent Kd” value [4] was 89.6 nM.

With “ACGUCACGUUUACUCGUGGUUUCGAUCGAUACCAGUAGCGAGAGUUACCCUUGGCAGCGACAUGAGGAUCACCCAUGUGCGAAGA” the “apparent Kd” value [3] was 11.8 nM and the “apparent Kd” value [4] was 15.9 nM.

In the case of “ACGUCUCGAAAACUCGUAGUAACUAUAGAUACCAGUAGCGAGAGUUACCCUUGGCAGCUACAUGAGGAUCACCCAUGUACGAGGA”, the “apparent Kd” value [3] is reported as 15.6 nM and the “apparent Kd” value [4] is reported as 15 nM.

With “ACUCGGUGUUUGUUGCUCCGAGUUUAUGAUACCAGUUAGUUUUAUGGCCCUUGGCAGCAUAGGACAUGAGGAUCACCCAUGUGUU” the “apparent Kd” value [1] was 31.7 nM and the “apparent Kd” value [2] was 53.8 nM.

“ACUUUGUCGGGUGAUACCAGCCUCGGCAAAUCUCGUGCCGAACAUGAGGAUCACCCAUGUGGCCCUUGGCAGCACAUGACAACUC” was tested, and the “apparent Kd” value [1] was 442 nM and the “apparent Kd” value [2] was 70 nM.

“AGCAUUGUAACAGAUACCAGACUUUUAAUGCCUCUAAUAACAUGAGGAUCACCCAUGUAUGUCCCUUGGCAGCUGUUAUGAUGCA” was tested, and the “apparent Kd” value [3] was 115 nM and the “apparent Kd” value [4] was 220 nM.

With “AGCGACAUGCAUGAUACCAGCUACAUGAGGAUCACCCAUGUACGUCAGUAAUGACUGUGUAGCCCUUGGCAGCAUAGAGCAUGUU” the “apparent Kd” value [3] was 17.4 nM and the “apparent Kd” value [4] was 53.6 nM.

In the case of “AGCGCUAUGCAUGAUACCAGCUACAUGAGGAUCACCCAUGUGCGUCAGAAAUGACUGUGUAGCCCUUGGCAGCAUAAAGCAUGUA”, the “apparent Kd” value [3] is reported as 19.1 nM and the “apparent Kd” value [4] is reported as 46.3 nM.

In the case of “AUAGUCUUGAGUGAUACCAGACUACAUGAGGAUCACCCAUGUUUCUUUUGGUUAUCAUGUGUCCCUUGGCAGCACGCAUGUAUAG”, the “apparent Kd” value [3] is reported as 16.4 nM and the “apparent Kd” value [4] is reported as 65.8 nM.

With “AUAUGAUCAUAUGAUACCAGAAAUGGUAUUCCUUUCUUUCUUACAUGAGGAUCACCCAUGUUCCCUUGGCAGCAUAUGAUCAUAU” the “apparent Kd” value [3] was 174 nM and the “apparent Kd” value [4] was 193 nM.

“AUAUGAUCAUGUGAUACCAGAAAUGGUAGUCCUCGCUGGAUUACAUGAGGAUCACCCAUGUUCCCUUGGCAGCAUAUGAUCAUAU” was tested, and the “apparent Kd” value [3] was 66.6 nM and the “apparent Kd” value [4] was 751 nM.

With “AUAUUAGACCUGGAUACCAGCGACAUGAGGAUCACCCAUGUAUGUGCAUCAGCCAUGAUAUGCCCUUGGCAGCCACCGAGGUCGU” the “apparent Kd” value [3] was 13.6 nM and the “apparent Kd” value [4] was 37.2 nM.

In the case of “AUCGCACCUGGUGAUACCAGCGUUUGCUCGUGACAUGAGGAUCACCCAUGUGGCCAGUGAUGCCCUUGGCAGCAUGGUCGGUGCA”, the “apparent Kd” value [1] is reported as 230 nM and the “apparent Kd” value [2] is reported as 177 nM.
